Measured values from ChEMBL document CHEMBL3272109, “3-Substituted pyrazole derivatives as inhibitors and inactivators of liver alcohol dehydrogenase” (J Med Chem, 1979).
Calls of active or inactive are those of the source. No cut-off for these calls is given here.

Key:
[1] = molecular target: T1, Alcohol dehydrogenase (Equus caballus) (UniProt P00327+P00328); test: Competitive inhibition of horse liver alcohol dehydrogenase using ethanol as substrate by spectrophotometric titration in presence of 1 mM NAD+
Outline: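 Purified horse liver EE isoenzyme, dialysed and gel-filtered free of ethanol; 10 nM enzyme. Ethanol varied at 0.4–2 mM with NAD⁺ fixed at 1 mM, in 33 mM sodium phosphate pH 7, 25 °C. Rates recorded spectrophotometrically. Constants come from fitting to the competitive inhibition equation; errors are standard errors of the fit.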

Alcohol dehydrogenase = Alcohol dehydrogenase (Equus caballus, UniProt P00327+P00328); test: Inhibition of horse liver alcohol dehydrogenase using ethanol as substrate assessed as dissociation constant by spectrophotometric titration in presence of 1 mM NAD+
Outline: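 Difference titration at 300 nm, 0.1 M sodium phosphate pH 7.0, 25 °C, 1 mM NAD⁺, in a double-sector cuvette (0.438-mm path) against a separated-sector reference. Either 19–27 μM enzyme was titrated with pyrazole, or 100 μM pyrazole was titrated with enzyme. Kd from a Scatchard least-squares fit; SD of three determinations.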

[2] = molecular target: T1, Alcohol dehydrogenase (Equus caballus); test: Reversible inhibition of horse liver alcohol dehydrogenase using ethanol as substrate at 1 mM measured after 100-fold dilution in presence of NAD+; parameters: scale not given: the % may be the effect or the level left
[3] = molecular target: T1, Alcohol dehydrogenase (Equus caballus); test: Reversible inhibition of horse liver alcohol dehydrogenase using ethanol as substrate assessed as increase in enzyme activity at 1 mM measured after 40 mins of 100-fold dilution by stopped-flow method in presence of NAD+; parameters: scale not given: the % may be the effect or the level left
Outline: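 0.94 μN enzyme was preincubated with 1 mM NAD⁺ and 1 mM pyrazole, then diluted 100-fold into assay mix (0.55 M ethanol, 1.75 mM NAD⁺, pH 9, 25 °C). NAD⁺ reduction followed at 340 nm for 40 min. Rates were taken as tangents at various times and expressed versus the original activity; an apparent first-order dissociation rate constant was derived.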

[4] = molecular target: T1, Alcohol dehydrogenase (Equus caballus); test: Reversible inhibition of horse liver alcohol dehydrogenase using ethanol as substrate assessed as remaining enzyme activity at 1 mM by stopped-flow method in presence of 1 mM NAD+
[5] = molecular target: T1, Alcohol dehydrogenase (Equus caballus); test: Inactivation of horse liver alcohol dehydrogenase using ethanol as substrate at 10 to 200 mM up to 5 mins by spectrophotometric titration in presence of 1 mM NAD+
Outline: (§1)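 Enzyme (1 mg/mL) incubated with reagent under 5 min in 0.1 M Na₂P₂O₇ adjusted to pH 8.0 with H₃PO₄, 25 °C, with NAD⁺ where stated. Then 10 μL of reaction mixture diluted into 1 mL standard assay mixture, and the initial velocity of NADH production measured. Activity is given relative to the original.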

[6] = molecular target: T1, Alcohol dehydrogenase (Equus caballus); test: Inactivation of horse liver alcohol dehydrogenase using ethanol as substrate at 200 mM up to 5 mins by spectrophotometric titration; outline: as §1
[7] = molecular target: T1, Alcohol dehydrogenase (Equus caballus); test: Inactivation of horse liver alcohol dehydrogenase using ethanol as substrate at 10 mM up to 5 mins by spectrophotometric titration; outline: as §1
[8] = molecular target: T1, Alcohol dehydrogenase (Equus caballus); test: Reversible inhibition of horse liver alcohol dehydrogenase using ethanol as substrate by stopped-flow method in presence of 1 mM NAD+
[9] = molecular target: T1, Alcohol dehydrogenase (Equus caballus); test: Reversible inhibition of horse liver alcohol dehydrogenase using ethanol as substrate assessed as reduction in enzyme activity at 0.1 mM compound in diluted assay mixture measured after 20 to 40 mins by stopped-flow method in presence of NAD+

inhibition [1]	Kd (Alcohol dehydrogenase) [µM]	Structure (SMILES)	also measured
Active	200	ClCCc1cc[nH]n1	Activity [2]: 10%; Activity [3]: ≥ 48%; Activity [4]: 67%
	0.77	OCCc1cn[nH]c1	
Active	6500	O=C(O)c1cc[nH]n1	
	0.013	Cc1cn[nH]c1 [FOMEPIZOLE]	
Active	5100	CC(=O)c1cc[nH]n1	
Active	170	OCCc1cc[nH]n1	
Active	150	OCc1cc[nH]n1	

Second part, the compound before the results:

Structure (SMILES)	inhibition [1]	Kd (Alcohol dehydrogenase) [µM]	also measured
Cc1cc[nH]n1	Active	125	
OCc1cn[nH]c1		3.6	
ClCc1cn[nH]c1		2.7	
ClCc1cc[nH]n1	Active		Activity [5]: inactive; Activity [6]: 98%; Activity [7]: 36%
ClCCCc1cn[nH]c1		0.02	
OCCCc1cn[nH]c1		0.56	
c1cn[nH]c1 [PYRAZOLE]		0.2	Activity [8]: 3 ×10⁵ /M/s
ClCCCc1cc[nH]n1	Active	40	Activity [2]: 10%; Activity [3]: ≥ 48%; Activity [4]: 67%; inhibition [9]: 52%
OCCCc1cc[nH]n1	Active	60	
